Test results from ChEMBL document CHEMBL2424622, “Development of amino-pyrimidine inhibitors of c-Jun N-terminal kinase (JNK): kinase profiling guided optimization of a 1,2,3-benzotriazole lead” (Bioorg Med Chem Lett, 2013).

Experiments:
[1] = target: Phosphatidylinositol 4-phosphate 5-kinase type-1 alpha (Homo sapiens) (UniProt Q99755); assay: Competitive binding affinity to PIP5K1A (unknown origin) at 10 uM in presence of ATP relative to control
[2] = target: Aurora kinase B (Homo sapiens) (UniProt Q96GD4); assay: Competitive binding affinity to AURKB (unknown origin) at 10 uM in presence of ATP relative to control
Outline: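 In vitro ATP-site competition binding assay across a diverse panel of 128 kinases, with each compound tested at a single concentration. Kinase binding is expressed relative to control.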

[3] = target: T1, Serine/threonine-protein kinase Nek5 (Homo sapiens) (UniProt Q6P3R8); assay: Competitive binding affinity to NEK5 (unknown origin) at 10 uM in presence of ATP relative to control
T1 sequence (whole entry): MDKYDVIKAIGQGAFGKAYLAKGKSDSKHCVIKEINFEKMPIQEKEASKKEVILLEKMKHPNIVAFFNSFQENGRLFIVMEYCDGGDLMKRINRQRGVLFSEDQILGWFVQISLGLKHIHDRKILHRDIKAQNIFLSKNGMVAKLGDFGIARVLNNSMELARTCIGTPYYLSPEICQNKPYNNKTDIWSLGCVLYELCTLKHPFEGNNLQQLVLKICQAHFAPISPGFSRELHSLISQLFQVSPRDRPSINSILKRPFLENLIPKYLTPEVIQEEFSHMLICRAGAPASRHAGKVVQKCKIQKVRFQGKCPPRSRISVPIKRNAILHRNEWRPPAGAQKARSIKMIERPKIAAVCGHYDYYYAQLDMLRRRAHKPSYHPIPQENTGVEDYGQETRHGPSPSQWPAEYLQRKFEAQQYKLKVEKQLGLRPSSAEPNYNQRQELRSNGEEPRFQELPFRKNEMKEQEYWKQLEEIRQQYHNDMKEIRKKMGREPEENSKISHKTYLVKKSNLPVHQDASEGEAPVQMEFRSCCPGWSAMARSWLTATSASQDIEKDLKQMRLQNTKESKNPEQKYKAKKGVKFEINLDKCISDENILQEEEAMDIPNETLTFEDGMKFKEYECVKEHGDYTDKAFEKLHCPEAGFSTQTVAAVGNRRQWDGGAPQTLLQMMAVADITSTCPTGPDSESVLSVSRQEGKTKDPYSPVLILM

[4] = target: Ribosomal protein S6 kinase alpha-1 (Homo sapiens, UniProt Q15418); assay: Competitive binding affinity to RPS6KA1 kinase domain 1 (unknown origin) at 10 uM in presence of ATP relative to control
[5] = target: Mitogen-activated protein kinase 4 (Homo sapiens, UniProt P31152); assay: Competitive binding affinity to ERK4 (unknown origin) at 10 uM in presence of ATP relative to control
[6] = target: Myosin light chain kinase, smooth muscle (Homo sapiens) (UniProt Q15746); assay: Competitive binding affinity to MYLK (unknown origin) at 10 uM in presence of ATP relative to control
[7] = target: NT-3 growth factor receptor (Homo sapiens) (UniProt Q16288); assay: Competitive binding affinity to TRKC (unknown origin) at 10 uM in presence of ATP relative to control
[8] = tested on: T2, Receptor-type tyrosine-protein kinase FLT3 (Homo sapiens), P36888 [D835H]; assay: Competitive binding affinity to FLT3 D835H mutant (unknown origin) at 10 uM in presence of ATP relative to control
T2 sequence (whole entry): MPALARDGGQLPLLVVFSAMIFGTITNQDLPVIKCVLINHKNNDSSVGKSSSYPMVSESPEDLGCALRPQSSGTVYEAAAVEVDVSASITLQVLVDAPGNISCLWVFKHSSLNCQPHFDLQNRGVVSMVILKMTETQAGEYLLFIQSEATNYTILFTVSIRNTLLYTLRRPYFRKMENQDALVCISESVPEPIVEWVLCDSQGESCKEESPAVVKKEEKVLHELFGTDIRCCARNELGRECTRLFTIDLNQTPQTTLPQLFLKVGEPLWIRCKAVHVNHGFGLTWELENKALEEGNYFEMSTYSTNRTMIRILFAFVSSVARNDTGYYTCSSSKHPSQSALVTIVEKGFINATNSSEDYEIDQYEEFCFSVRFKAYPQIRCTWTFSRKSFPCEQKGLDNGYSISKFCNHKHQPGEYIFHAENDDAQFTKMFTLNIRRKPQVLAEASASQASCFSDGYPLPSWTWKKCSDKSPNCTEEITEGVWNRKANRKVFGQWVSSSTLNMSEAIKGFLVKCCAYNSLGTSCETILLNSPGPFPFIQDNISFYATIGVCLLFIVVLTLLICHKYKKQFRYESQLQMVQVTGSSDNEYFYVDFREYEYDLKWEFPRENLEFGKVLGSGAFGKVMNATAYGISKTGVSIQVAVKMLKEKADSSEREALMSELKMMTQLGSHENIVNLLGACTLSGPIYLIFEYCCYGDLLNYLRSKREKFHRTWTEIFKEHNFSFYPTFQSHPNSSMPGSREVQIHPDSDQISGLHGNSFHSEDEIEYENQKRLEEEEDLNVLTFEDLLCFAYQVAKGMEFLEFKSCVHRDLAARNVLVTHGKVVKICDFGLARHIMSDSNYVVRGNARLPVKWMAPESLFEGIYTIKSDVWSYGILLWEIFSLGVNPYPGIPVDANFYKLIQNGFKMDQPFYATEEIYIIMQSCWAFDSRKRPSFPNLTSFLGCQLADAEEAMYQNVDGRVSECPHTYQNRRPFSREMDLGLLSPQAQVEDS

[9] = target: T3, NUAK family SNF1-like kinase 2 (Homo sapiens) (UniProt Q9H093); assay: Competitive binding affinity to SNARK (unknown origin) at 10 uM in presence of ATP relative to control
T3 sequence (whole entry): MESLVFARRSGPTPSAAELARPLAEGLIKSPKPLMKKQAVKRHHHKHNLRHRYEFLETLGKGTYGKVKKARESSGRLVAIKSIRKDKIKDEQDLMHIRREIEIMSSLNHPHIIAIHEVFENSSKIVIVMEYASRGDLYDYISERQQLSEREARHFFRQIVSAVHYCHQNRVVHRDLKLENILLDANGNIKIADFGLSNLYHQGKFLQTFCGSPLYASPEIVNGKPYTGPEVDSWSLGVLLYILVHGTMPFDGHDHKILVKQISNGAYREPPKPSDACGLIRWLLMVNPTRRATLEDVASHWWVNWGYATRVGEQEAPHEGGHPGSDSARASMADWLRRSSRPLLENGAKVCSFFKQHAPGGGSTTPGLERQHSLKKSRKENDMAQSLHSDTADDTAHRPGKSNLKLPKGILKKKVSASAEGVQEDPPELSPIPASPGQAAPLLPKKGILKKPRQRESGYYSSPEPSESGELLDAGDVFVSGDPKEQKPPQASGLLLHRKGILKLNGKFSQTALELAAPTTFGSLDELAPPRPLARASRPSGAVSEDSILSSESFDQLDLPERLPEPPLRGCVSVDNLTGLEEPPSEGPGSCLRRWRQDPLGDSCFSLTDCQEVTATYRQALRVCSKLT

Sequence of NT-3 growth factor receptor (Homo sapiens) (Q16288 32-839 limits assumed): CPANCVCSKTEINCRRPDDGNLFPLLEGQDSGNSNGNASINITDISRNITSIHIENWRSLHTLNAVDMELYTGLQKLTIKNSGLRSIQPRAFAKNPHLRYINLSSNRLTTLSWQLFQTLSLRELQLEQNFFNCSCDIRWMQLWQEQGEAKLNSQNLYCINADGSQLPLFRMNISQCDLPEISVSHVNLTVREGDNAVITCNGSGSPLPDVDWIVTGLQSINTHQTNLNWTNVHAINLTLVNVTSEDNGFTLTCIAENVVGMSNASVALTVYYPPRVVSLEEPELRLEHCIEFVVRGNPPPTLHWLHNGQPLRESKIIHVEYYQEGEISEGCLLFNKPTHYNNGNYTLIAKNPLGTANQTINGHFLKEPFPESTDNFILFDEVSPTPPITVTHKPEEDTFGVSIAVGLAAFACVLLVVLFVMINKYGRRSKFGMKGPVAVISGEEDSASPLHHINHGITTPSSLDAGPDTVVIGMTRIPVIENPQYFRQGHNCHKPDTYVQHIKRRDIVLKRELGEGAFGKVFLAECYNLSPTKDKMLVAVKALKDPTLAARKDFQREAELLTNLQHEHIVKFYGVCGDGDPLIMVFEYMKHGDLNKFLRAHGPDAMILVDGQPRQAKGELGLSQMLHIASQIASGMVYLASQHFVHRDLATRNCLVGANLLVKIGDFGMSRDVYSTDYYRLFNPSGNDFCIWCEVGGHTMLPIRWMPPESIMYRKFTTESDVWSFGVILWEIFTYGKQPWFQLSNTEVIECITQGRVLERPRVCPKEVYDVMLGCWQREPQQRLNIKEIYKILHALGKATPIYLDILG
Sequence of Aurora kinase B (Homo sapiens) (Q96GD4 whole entry): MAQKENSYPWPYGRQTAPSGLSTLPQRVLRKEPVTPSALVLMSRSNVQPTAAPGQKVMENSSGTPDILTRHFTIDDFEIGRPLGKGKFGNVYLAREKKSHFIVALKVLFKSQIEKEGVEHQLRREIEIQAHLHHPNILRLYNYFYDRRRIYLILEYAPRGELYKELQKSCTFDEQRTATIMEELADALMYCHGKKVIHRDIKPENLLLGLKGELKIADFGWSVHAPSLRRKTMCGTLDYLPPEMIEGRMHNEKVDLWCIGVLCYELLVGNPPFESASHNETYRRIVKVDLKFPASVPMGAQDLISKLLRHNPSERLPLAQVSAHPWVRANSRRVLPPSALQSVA
Sequence of Phosphatidylinositol 4-phosphate 5-kinase type-1 alpha (Homo sapiens) (Q99755 whole entry): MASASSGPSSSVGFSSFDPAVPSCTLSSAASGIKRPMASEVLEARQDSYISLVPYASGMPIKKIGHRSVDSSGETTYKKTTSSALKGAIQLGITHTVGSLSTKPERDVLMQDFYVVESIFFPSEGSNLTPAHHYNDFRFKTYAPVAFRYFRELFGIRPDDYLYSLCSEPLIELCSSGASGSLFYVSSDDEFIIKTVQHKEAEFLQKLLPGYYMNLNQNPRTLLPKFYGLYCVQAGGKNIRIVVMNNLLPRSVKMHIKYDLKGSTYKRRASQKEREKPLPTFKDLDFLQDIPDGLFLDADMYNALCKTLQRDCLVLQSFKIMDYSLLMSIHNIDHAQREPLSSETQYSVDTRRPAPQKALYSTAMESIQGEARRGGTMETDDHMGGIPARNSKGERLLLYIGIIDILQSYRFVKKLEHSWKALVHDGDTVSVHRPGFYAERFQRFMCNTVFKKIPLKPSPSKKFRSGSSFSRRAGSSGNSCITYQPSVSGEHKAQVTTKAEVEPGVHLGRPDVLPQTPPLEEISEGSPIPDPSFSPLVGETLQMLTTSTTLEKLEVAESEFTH
Sequence of Mitogen-activated protein kinase 4 (P31152 whole entry): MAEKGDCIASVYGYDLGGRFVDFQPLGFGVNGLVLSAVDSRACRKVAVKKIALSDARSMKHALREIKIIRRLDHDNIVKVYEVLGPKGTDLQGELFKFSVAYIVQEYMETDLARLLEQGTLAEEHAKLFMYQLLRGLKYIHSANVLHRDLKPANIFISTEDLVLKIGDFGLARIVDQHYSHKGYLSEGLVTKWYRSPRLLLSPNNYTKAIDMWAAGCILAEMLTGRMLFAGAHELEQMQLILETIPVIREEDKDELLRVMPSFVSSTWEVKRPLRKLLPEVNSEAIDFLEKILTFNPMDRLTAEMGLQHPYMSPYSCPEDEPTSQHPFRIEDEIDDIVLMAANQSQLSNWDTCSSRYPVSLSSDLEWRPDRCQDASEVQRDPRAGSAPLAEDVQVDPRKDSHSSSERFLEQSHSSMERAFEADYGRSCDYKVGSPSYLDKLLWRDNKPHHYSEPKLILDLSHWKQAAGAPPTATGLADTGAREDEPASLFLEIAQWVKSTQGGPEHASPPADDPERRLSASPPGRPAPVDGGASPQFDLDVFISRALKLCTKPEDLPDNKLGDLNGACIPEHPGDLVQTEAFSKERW
Sequence of Myosin light chain kinase, smooth muscle (Homo sapiens) (Q15746 whole entry): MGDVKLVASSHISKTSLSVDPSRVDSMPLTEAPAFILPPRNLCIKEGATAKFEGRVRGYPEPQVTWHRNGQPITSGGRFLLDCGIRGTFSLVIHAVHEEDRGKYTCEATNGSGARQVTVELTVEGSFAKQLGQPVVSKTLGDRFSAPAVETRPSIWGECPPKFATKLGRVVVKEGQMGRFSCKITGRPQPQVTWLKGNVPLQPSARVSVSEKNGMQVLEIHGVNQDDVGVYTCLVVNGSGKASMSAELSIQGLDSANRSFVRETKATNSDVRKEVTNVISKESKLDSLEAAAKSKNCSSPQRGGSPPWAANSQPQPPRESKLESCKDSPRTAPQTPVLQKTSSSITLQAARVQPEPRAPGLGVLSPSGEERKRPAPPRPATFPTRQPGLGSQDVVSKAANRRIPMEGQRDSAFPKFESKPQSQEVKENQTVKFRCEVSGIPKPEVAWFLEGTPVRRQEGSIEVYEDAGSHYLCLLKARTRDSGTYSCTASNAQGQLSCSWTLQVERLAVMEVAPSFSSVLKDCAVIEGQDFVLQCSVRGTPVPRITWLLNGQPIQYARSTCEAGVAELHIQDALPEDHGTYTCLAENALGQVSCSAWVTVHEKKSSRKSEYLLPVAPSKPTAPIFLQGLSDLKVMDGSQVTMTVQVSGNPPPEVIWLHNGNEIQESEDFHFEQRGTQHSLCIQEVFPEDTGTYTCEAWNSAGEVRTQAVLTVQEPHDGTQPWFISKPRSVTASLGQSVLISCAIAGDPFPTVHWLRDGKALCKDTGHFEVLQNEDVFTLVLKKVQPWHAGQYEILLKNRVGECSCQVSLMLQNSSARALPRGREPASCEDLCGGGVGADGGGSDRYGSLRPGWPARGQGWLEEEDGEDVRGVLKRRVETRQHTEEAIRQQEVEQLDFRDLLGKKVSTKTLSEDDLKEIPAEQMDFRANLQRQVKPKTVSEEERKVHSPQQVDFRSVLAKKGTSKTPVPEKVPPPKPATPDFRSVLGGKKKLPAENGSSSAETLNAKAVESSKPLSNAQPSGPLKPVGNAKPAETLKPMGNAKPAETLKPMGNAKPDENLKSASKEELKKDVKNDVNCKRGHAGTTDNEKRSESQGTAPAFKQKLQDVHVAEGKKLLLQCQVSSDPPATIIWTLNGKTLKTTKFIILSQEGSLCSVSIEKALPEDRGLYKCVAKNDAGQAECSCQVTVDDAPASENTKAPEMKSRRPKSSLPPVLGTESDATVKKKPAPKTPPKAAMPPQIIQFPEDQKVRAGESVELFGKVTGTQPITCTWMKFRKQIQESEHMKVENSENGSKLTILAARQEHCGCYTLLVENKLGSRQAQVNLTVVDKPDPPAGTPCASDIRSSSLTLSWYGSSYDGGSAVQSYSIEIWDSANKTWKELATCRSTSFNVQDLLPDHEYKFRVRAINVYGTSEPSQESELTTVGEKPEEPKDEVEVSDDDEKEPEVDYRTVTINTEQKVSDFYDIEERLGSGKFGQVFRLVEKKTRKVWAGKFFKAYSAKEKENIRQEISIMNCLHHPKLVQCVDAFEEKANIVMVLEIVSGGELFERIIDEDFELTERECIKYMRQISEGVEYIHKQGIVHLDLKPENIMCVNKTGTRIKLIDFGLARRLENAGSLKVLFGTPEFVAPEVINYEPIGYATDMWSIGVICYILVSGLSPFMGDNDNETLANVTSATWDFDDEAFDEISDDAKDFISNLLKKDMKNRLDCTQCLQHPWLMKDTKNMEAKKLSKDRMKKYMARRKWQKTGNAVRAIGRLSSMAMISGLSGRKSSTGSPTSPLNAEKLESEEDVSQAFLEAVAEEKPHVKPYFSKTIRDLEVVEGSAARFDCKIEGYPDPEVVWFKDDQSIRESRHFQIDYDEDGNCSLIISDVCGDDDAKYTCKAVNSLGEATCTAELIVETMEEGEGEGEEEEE
Sequence of Ribosomal protein S6 kinase alpha-1 (Q15418 whole entry, the tested form may be a part): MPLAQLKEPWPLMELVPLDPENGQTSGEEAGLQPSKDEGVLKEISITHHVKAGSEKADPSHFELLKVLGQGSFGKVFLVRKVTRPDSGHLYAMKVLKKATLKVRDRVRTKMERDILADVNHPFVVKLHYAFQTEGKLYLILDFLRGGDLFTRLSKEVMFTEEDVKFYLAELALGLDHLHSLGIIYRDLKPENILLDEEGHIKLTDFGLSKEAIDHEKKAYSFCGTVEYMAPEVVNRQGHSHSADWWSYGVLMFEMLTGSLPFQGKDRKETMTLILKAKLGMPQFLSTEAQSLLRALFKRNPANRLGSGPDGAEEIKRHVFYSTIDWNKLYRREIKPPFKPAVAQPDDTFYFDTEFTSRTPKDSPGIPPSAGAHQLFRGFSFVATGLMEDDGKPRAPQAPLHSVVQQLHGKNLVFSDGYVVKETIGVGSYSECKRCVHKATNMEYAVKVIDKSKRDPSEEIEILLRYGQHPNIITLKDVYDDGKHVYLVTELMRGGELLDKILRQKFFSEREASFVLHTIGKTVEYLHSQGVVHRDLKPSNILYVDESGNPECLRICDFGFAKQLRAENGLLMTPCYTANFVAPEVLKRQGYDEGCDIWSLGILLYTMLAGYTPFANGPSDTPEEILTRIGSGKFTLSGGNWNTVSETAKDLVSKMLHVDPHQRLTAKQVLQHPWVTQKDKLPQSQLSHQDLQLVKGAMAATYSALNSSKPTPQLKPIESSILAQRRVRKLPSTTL

Row | Compound | inhibition [1] [%] | inhibition [2] [%] | inhibition [3] [%] | inhibition [4] [%] | inhibition [5] [%] | inhibition [6] [%] | inhibition [7] [%] | inhibition [8] [%] | inhibition [9] [%]
1 | O[C@H]1CC[C@H](Nc2nccc(-n3nnc4ccccc43)n2)CC1 | 94 | 68 | 95 | 100 | 100 | 94 | < 50 | 99 | 94
2 | CS(=O)(=O)CCCOc1cccc2c1ccn2-c1ccnc(N[C@H]2CC[C@H](C(=O)N3CCC(O)CC3)CC2)n1 | – | – | > 85 | > 85 | > 85 | – | – | – | > 85
3 | O[C@H]1CC[C@H](Nc2nccc(-n3ncc4ccccc43)n2)CC1 | 88 | < 50 | 71 | 91 | 99 | 74 | < 50 | 100 | 78
4 | O[C@H]1CC[C@H](Nc2nccc(-c3n[nH]c4ccccc34)n2)CC1 | – | 91 | – | – | – | – | 99 | 100 | –
5 | O[C@H]1CC[C@H](Nc2nccc(-n3ccc4ccccc43)n2)CC1 | < 50 | < 50 | < 50 | 66 | 63 | < 50 | < 50 | < 50 | < 50
